Activity calls are given as the source filed them.
What was measured:
[1] = Inhibition of Bacillus subtilis topoisomerase 4
Streptococcus pneumoniae [2] = assay: Antibacterial activity against penicillin-resistant Streptococcus pneumoniae 700677; format: functional
Procedure, shortened: (§1)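 Streptococci tested by CLSI broth microdilution in Mueller-Hinton broth with 5% defibrinated horse blood, log-phase inoculum at 1 x 10^5 CFU/ml. Incubated 37°C with shaking, 16 to 20 h, in 5% humidified CO2. Compounds at 1% DMSO final. MIC is the lowest concentration without growth by OD600. Quadruplicate; highest MIC reported.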

[3] = Therapeutic index, CC50 for MRC5 cells/MIC for Staphylococcus aureus Smith; format: cell-based; details: human
Staphylococcus aureus [4] = assay: Antibacterial activity against Staphylococcus aureus Smith in presence of 10% FCS; format: functional
Enterococcus faecium [5] = assay: Antibacterial activity against vancomycin-resistant Enterococcus faecium B42762; format: functional
Procedure, shortened: (§2)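 Broth microdilution per CLSI with modified incubation. Log-phase cultures in cation-adjusted Mueller-Hinton broth, seeded at 1 x 10^5 CFU/ml. Compounds from DMSO stocks, 1% DMSO final. Incubated 37°C, 16 to 20 h, shaken. Growth read as OD600. MIC is the lowest concentration with no apparent growth. Run in quadruplicate; highest value reported.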

Staphylococcus aureus [6] = assay: Antibacterial activity against methicillin-resistant Staphylococcus aureus 1132; format: functional; procedure, shortened: as §2
Bacillus thuringiensis [7] = assay: Antibacterial activity against Bacillus thuringiensis 33679; format: functional
Staphylococcus aureus [8] = assay: Antibacterial activity against Staphylococcus aureus 25923; format: functional; procedure, shortened: as §2
Enterococcus faecalis [9] = assay: Antibacterial activity against Enterococcus faecalis 29212; format: functional; procedure, shortened: as §2
Streptococcus pneumoniae [10] = assay: Antibacterial activity against penicillin-resistant Streptococcus pneumoniae 700673; format: functional; procedure, shortened: as §1
Enterococcus faecium [11] = assay: Antibacterial activity against vancomycin and linezolid-resistant Enterococcus faecium F118; format: functional; procedure, shortened: as §2
[12] = Inhibition of Bacillus subtilis gyrase
Staphylococcus aureus [13] = assay: Antibacterial activity against HB-EMAU-resistant Staphylococcus aureus Smith; format: functional; procedure, shortened: as §2
Enterococcus faecalis [14] = assay: Antibacterial activity against vancomycin-resistant Enterococcus faecalis 700802; format: functional; procedure, shortened: as §2
Staphylococcus aureus [15] = assay: Antibacterial activity against Staphylococcus aureus Smith 13709; format: functional; procedure, shortened: as §2
Bacillus cereus [16] = assay: Antibacterial activity against Bacillus cereus 4342; format: functional
Staphylococcus aureus [17] = assay: Antibacterial activity against mupirocin-sensitive Staphylococcus aureus 2529; format: functional
Escherichia coli [18] = assay: Antibacterial activity against Escherichia coli J53; format: functional
Klebsiella pneumoniae = assay: Antibacterial activity against Klebsiella pneumoniae 5657; format: functional
Enterococcus faecalis [19] = assay: Antibacterial activity against vancomycin-resistant Enterococcus faecalis 51575; format: functional; procedure, shortened: as §2
Bacillus subtilis [20] = assay: Inhibition of DNA synthesis in Bacillus subtilis BD54; format: functional, organism-based
Procedure, shortened: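 B. subtilis BD54 grown to log phase in C plus 50 medium; compound in DMSO added with [8-3H]adenine at time zero, at 5x or 1x MIC; samples over time. DNA = alkali-insensitive TCA-insoluble label; RNA = total TCA-insoluble minus DNA. Effect judged against diluent-control incorporation.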

Streptococcus pneumoniae [21] = assay: Antibacterial activity against penicillin-resistant Streptococcus pneumoniae 700671; format: functional; procedure, shortened: as §1
Staphylococcus aureus [22] = assay: Antibacterial activity against HB-EMAU-resistant and ciprofloxacin-resistant Staphylococcus aureus Smith; format: functional; procedure, shortened: as §2
Staphylococcus aureus [23] = assay: Antibacterial activity against ciprofloxacin-resistant Staphylococcus aureus Smith; format: functional; procedure, shortened: as §2
Streptococcus pneumoniae [24] = assay: Antibacterial activity against penicillin-resistant Streptococcus pneumoniae 700674; format: functional; procedure, shortened: as §1
[25] = tested on: Stenotrophomonas maltophilia; assay: Antibacterial activity against Stenotrophomonas maltophilia 13637; format: functional
Staphylococcus aureus [26] = assay: Antibacterial activity against methicillin-resistant Staphylococcus aureus B42876; format: functional; procedure, shortened: as §2
Staphylococcus aureus [27] = assay: Antibacterial activity against mupirocin-resistant Staphylococcus aureus 777; format: functional; procedure, shortened: as §2
[28] = Inhibition of Bacillus subtilis DNA polymerase 3E
Procedure, shortened: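 Recombinant B. subtilis pol IIIE. Serial compound dilutions in DMSO; 30 mM Tris pH 7.5, 10 mM Mg acetate, 4 mM DTT, 20% glycerol, 25 µM each dATP/dCTP/dGTP, 10 µM [3H]dTTP, 0.4 mg/ml activated calf thymus DNA; 0.025 to 0.06 U enzyme, 10 min at 30°C. TCA-precipitated, filter-collected label counted by scintillation.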

Bacillus thuringiensis [29] = assay: Antibacterial activity against Bacillus thuringiensis 10792; format: functional
[30] = Inhibition of calf thymus DNA polymerase alpha; set-up: species or system Bos taurus
Procedure, shortened: (§3)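 Calf thymus pol alpha or human pol gamma, 0.025 to 0.06 U, added to compound dilutions in reaction mixture; 25 min at 37°C; stopped with ice-cold 10% TCA/10 mM pyrophosphate; precipitated [3H]DNA collected on filters and counted. Ki values for dGTP-competitive inhibitors obtained by truncated assay lacking dGTP.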

Pseudomonas aeruginosa = assay: Antibacterial activity against Pseudomonas aeruginosa 27853; format: functional
Streptococcus pneumoniae [31] = assay: Antibacterial activity against Streptococcus pneumoniae 49619; format: functional; procedure, shortened: as §1
Bacillus cereus [32] = assay: Antibacterial activity against Bacillus cereus 6464; format: functional
Staphylococcus aureus [33] = assay: Antibacterial activity against Staphylococcus aureus 1081; format: functional; procedure, shortened: as §2
[34] = biological target: T1, DNA polymerase subunit gamma-1 (Homo sapiens, UniProt P54098); assay: Inhibition of human DNA polymerase gamma; procedure, shortened: as §3
T1 sequence (P54098 whole entry): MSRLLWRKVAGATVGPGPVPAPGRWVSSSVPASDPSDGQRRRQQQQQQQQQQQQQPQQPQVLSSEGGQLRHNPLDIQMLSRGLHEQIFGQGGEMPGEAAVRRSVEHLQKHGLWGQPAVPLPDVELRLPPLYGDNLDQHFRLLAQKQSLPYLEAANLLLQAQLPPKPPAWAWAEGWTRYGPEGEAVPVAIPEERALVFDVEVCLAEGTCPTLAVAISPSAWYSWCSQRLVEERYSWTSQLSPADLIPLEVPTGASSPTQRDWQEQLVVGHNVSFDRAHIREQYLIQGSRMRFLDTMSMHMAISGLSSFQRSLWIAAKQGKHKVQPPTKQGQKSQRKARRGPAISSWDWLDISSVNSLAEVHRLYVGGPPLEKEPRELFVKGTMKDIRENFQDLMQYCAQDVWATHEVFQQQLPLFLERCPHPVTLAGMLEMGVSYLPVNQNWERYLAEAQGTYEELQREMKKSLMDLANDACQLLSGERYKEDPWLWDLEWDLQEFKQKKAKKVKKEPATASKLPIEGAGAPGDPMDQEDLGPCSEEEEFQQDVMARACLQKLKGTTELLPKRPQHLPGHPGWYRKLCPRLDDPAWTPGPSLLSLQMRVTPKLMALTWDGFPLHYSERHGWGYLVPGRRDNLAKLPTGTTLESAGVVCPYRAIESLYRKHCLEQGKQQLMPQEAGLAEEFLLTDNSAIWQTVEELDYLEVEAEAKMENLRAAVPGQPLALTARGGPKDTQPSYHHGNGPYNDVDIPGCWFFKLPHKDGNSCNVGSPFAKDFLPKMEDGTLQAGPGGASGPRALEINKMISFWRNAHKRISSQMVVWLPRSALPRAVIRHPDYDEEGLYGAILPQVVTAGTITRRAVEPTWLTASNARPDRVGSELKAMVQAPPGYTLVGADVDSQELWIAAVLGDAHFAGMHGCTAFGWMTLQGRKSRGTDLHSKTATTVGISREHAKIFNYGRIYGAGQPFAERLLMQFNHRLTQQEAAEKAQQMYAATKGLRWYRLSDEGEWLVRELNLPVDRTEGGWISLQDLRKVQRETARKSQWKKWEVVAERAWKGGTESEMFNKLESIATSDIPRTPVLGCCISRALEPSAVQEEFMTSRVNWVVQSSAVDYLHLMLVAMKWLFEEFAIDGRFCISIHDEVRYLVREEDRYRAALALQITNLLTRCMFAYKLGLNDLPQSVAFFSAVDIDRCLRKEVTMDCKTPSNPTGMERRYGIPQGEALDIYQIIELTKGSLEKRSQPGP

Streptococcus pyogenes = assay: Antibacterial activity against Streptococcus pyogenes 12344; format: functional
Enterococcus faecium [35] = assay: Antibacterial activity against vancomycin-resistant Enterococcus faecium 1644; format: functional; procedure, shortened: as §2
Staphylococcus aureus [36] = assay: Antibacterial activity against methicillin-resistant Staphylococcus aureus 1094; format: functional; procedure, shortened: as §2
Streptococcus pneumoniae [37] = assay: Antibacterial activity against penicillin-resistant Streptococcus pneumoniae 700670; format: functional; procedure, shortened: as §1
Bacillus subtilis [38] = assay: Antibacterial activity against Bacillus subtilis BD54; format: functional
Staphylococcus aureus [39] = assay: Antibacterial activity against methicillin-resistant Staphylococcus aureus 1123; format: functional; procedure, shortened: as §2
Enterococcus faecium [40] = assay: Antibacterial activity against Enterococcus faecium 19434; format: functional; procedure, shortened: as §2
Bacillus anthracis = assay: Antibacterial activity against Bacillus anthracis Sterne; format: functional
Escherichia coli [41] = assay: Antibacterial activity against ciprofloxacin-resistant Escherichia coli XL1-Blue; format: functional; procedure, shortened: as §2
[42] = Cytotoxicity against human MRC5 cells; format: cell-based
Procedure, shortened: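 MRC-5 human diploid fibroblasts, 4 x 10^3 cells per well, exposed to compound from DMSO stock (final 1%) in minimal essential medium with 10% fetal calf serum for 72 h at 37°C beside a DMSO-only control.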

Enterococcus faecalis [43] = assay: Antibacterial activity against vancomycin-resistant Enterococcus faecalis 51299; format: functional; procedure, shortened: as §2

CCc1cc(Nc2cc(=O)n(CCCCN3CCN(c4c(F)cc5c(=O)c(C(=O)O)cn(C6CC6)c5c4F)CC3C)c(=O)[nH]2)ccc1C (configuration not stated)
31 µM: IC50 [12]
0.313 µg/mL: MIC (Streptococcus pneumoniae [2]) | MIC (Streptococcus pneumoniae [10]) | MIC (Staphylococcus aureus [15]) | MIC (Streptococcus pneumoniae [21]) | MIC (Streptococcus pyogenes)
> 128: selectivity ratio [3]
684 µM: Ki [34]
active: Activity (Bacillus subtilis [20])
0.625 µg/mL: MIC (Staphylococcus aureus [4]) | MIC (Staphylococcus aureus [6]) | MIC (Staphylococcus aureus [8]) | MIC (Staphylococcus aureus [13]) | MIC (Streptococcus pneumoniae [24]) | MIC (Streptococcus pneumoniae [31]) | MIC (Staphylococcus aureus [33]) | MIC (Streptococcus pneumoniae [37])
5 µg/mL: MIC (Staphylococcus aureus [17])
> 80 µg/mL: MIC (Pseudomonas aeruginosa) | CC50 [42]
43.6 µM: IC50 [1]
0.156 µg/mL: MIC (Bacillus thuringiensis [7]) | MIC (Bacillus cereus [16]) | MIC (Bacillus thuringiensis [29]) | MIC (Bacillus cereus [32]) | MIC (Bacillus subtilis [38]) | MIC (Bacillus anthracis)
2.5 µg/mL: MIC (Escherichia coli [18]) | MIC (Staphylococcus aureus [26]) | MIC (Staphylococcus aureus [27]) | MIC (Enterococcus faecium [40])
10 µg/mL: MIC [25]
1.25 µg/mL: MIC (Enterococcus faecium [5]) | MIC (Enterococcus faecalis [9]) | MIC (Enterococcus faecium [11]) | MIC (Enterococcus faecalis [14]) | MIC (Enterococcus faecalis [19]) | MIC (Staphylococcus aureus [23]) | MIC (Enterococcus faecium [35]) | MIC (Staphylococcus aureus [36]) | MIC (Staphylococcus aureus [39]) | MIC (Escherichia coli [41]) | MIC (Enterococcus faecalis [43])
> 482 µM: Ki [28] | Ki [30]
20 µg/mL: MIC (Klebsiella pneumoniae) | MIC (Staphylococcus aureus [22])
